Source: ChEMBL document CHEMBL1124013, “Anticonvulsant activities of phenyl-substituted bicyclic 2,4-oxazolidinediones and monocyclic models. Comparison with binding to the neuronal voltage-dependent sodium channel” (J Med Chem, 1988)
Active and inactive are the calls of the source. No cut-off for these calls is given here.

What was measured:
Mus musculus [1] = test: Anticonvulsant activity in mice, induced by maximal electroshock for Phase-I screening; Active at 300 mg/kg; type: functional, organism-based; parameters: dose 300 mg/kg
Outline: (§1)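 Phase I qualitative screen run by the NINCDS Anticonvulsant Drug Development Program. Mice (1-4 per group) received 30, 100 or 300 mg/kg ip as suspensions in 30% polyethylene glycol 400 unless otherwise noted. Testing was 30 min after dosing in the MES, subcutaneous Metrazol or rotorod toxicity model.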

[2] = molecular target: Sodium channel alpha subunits; brain (Types I, II, III) (Rattus norvegicus, UniProt P04775+P04774+P08104); test: In vitro inhibition of [3H]-BTX-B binding to sodium channels in rat brain synapto-neurosomes; type: tissue-based
Outline: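 Rat cerebral cortex synaptoneurosomes were prepared by glass-glass homogenization in choline chloride/HEPES/glucose/MgSO4/KCl buffer, then spun at 1000g for 15 min at 4 °C. Incubation was 40 min at 25 °C with 10 nM [3H]BTX-B, 50 µg/mL scorpion venom, about 980 µg protein and varying compound concentrations (final MeOH <1%). Bound label was collected by filtration and scintillation counting. Nonspecific binding was taken with 250 µM veratridine. IC50 is the concentration giving 50% inhibition of specific binding.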

Mus musculus [3] = test: Anticonvulsant activity in mice, induced by subcutaneous administration of Metrazol for Phase-I screening; Active at 30 mg/kg; type: functional, organism-based; parameters: dose 30 mg/kg; outline: as §1
[4] = Rotarod toxicity test for the compound in Phase-II screening was determined; type: organism-based; conditions: mouse, in vivo
Mus musculus [5] = test: Anticonvulsant activity in mice(induced by maximal electroshock )after 0.5 hr of administration, for Phase-II screening; type: functional
Outline: (§2)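 Phase II quantitative evaluation in mice by the NINCDS program. Dosing was ip as suspensions in 0.5% methylcellulose or 30% polyethylene glycol 400. ED50 (MES or subcutaneous Metrazol) or TD50 (rotorod) in mg/kg was derived with 95% confidence intervals, measured at the stated time after administration.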

Mus musculus [6] = test: Rotarod toxicity test in Phase-I screening was determined; Active at 30 mg/kg; type: organism-based; parameters: dose 30 mg/kg; conditions: in vivo; outline: as §1
Mus musculus [7] = test: Anticonvulsant activity in mice, (induced by subcutaneous administration of Metrazol.) after 0.5 hr of administration, for Phase-II screening; type: functional; conditions: sc; outline: as §2
Mus musculus [8] = test: Anticonvulsant activity in mice, induced by maximal electroshock for Phase-I screening; active at 100 mg/kg; type: functional, organism-based; parameters: dose 100 mg/kg; outline: as §1
Mus musculus [9] = test: Rotarod toxicity test in Phase-I screening was determined; active at 100 mg/kg; type: organism-based; parameters: dose 100 mg/kg; conditions: in vivo; outline: as §1
Mus musculus [10] = test: Anticonvulsant activity in mice(induced by maximal electroshock) after 0.25 hr of administration, for Phase-II screening; type: functional; outline: as §2
Mus musculus [11] = test: Anticonvulsant activity in mice, induced by subcutaneous administration of Metrazol for Phase-I screening; active at 100 mg/kg; type: functional, organism-based; parameters: dose 100 mg/kg; outline: as §1
Mus musculus [12] = test: Anticonvulsant activity in mice, (induced by subcutaneous administration of Metrazol) after 0.25 hr of administration, for Phase-II screening; type: functional; conditions: sc; outline: as §2
Mus musculus [13] = test: Anticonvulsant activity in mice, (induced by subcutaneous administration of Metrazol.) after 2 hr of administration, for Phase-II screening; Inactive; type: functional, organism-based; outline: as §2
Mus musculus [14] = test: Anticonvulsant activity in mice(induced by maximal electroshock )after 2 hr of administration, for Phase-II screening; type: functional; outline: as §2
Mus musculus [15] = test: Anticonvulsant activity in mice, induced by maximal electroshock for Phase-I screening; Active at 100 mg/kg; type: functional, organism-based; parameters: dose 100 mg/kg; outline: as §1
Mus musculus [16] = test: Rotarod toxicity test in Phase-I screening was determined; Active at 300 mg/kg; type: organism-based; parameters: dose 300 mg/kg; conditions: in vivo; outline: as §1
Mus musculus [17] = test: Anticonvulsant activity in mice, induced by subcutaneous administration of Metrazol for Phase-I screening; Active at 300 mg/kg; type: functional, organism-based; parameters: dose 300 mg/kg; outline: as §1
Mus musculus [18] = test: Rotarod toxicity test in Phase-I screening was determined; Inactive up to 300 mg/kg; type: organism-based; parameters: dose 300 mg/kg; conditions: in vivo; outline: as §1
Mus musculus [19] = test: Anticonvulsant activity in mice, induced by maximal electroshock for Phase-I screening; Inactive up to 300 mg/kg; type: functional, organism-based; parameters: dose 300 mg/kg
Outline: (§3)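 NINCDS Anticonvulsant Drug Development Program qualitative phase I screen in mice (1-4 per dose) at 30, 100 and 300 mg/kg, given ip as suspensions in 30% PEG 400 (some in 0.5% methylcellulose). Challenge 30 min post-dose with maximal electroshock or subcutaneous Metrazol.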

Mus musculus [20] = test: Anticonvulsant activity in mice, (induced by subcutaneous administration of Metrazol.) after 1 hr (tested for rotarod test only) of administration, for Phase-II screening; type: functional; conditions: sc
Mus musculus [21] = test: Anticonvulsant activity in mice(induced by maximal electroshock )after 1 hr (tested for rotarod test only) of administration, for Phase-II screening; type: functional
Mus musculus [22] = test: Anticonvulsant activity in mice, induced by subcutaneous administration of Metrazol for Phase-I screening; Inactive up to 300 mg/kg; type: functional, organism-based; parameters: dose 300 mg/kg; outline: as §3
Mus musculus [23] = test: Anticonvulsant activity in mice(induced by maximal electroshock )after 0.25 hr of administration, for Phase-II screening; type: functional; outline: as §2
Mus musculus [24] = test: Anticonvulsant activity in mice, induced by subcutaneous administration of Metrazol for Phase-I screening; Active at 100 mg/kg; type: functional, organism-based; parameters: dose 100 mg/kg; outline: as §1
Mus musculus [25] = test: Anticonvulsant activity in mice, (induced by subcutaneous administration of Metrazol.) after 0.25 hr of administration, for Phase-II screening; type: functional; conditions: sc; outline: as §2
Mus musculus [26] = test: Anticonvulsant activity in mice (induced by maximal electroshock )after 0.5 hr of administration, for Phase-II screening; type: functional; outline: as §2
Mus musculus [27] = test: Anticonvulsant activity in mice, (induced by subcutaneous administration of Metrazol.) after 0.25 hr of administration, for Phase-II screening; Inactive; type: functional, organism-based; outline: as §2

| IC50 [2] [µM] | Structure (SMILES) | TD50 [4] [mg/kg] | ED50 (Mus musculus [7]) [mg/kg] | MES (Mus musculus [15]) | scMet (Mus musculus [17]) | further results |
| --- | --- | --- | --- | --- | --- | --- |
| 500 | CCC1(c2ccccc2)OC(=O)N(C)C1=O (stereo not given) | 504 | 45 | – | – | MES (Mus musculus [1]): Active; scMet (Mus musculus [3]): Active; ED50 (Mus musculus [5]): 124 mg/kg; Rotorod (Mus musculus [6]): Active |
| 160 | O=C1O[C@]2(c3ccccc3)CCCCCN1C2=O | 147 | – | – | – | MES (Mus musculus [8]): Active; Rotorod (Mus musculus [9]): Active; ED50 (Mus musculus [10]): 66 mg/kg; scMet (Mus musculus [11]): Active; ED50 (Mus musculus [12]): 45 mg/kg |
| > 800 | COC1(c2ccccc2)CCCNC1=O (stereo not given) | 239 | 50 | Active | Active | Rotorod (Mus musculus [16]): Active; ED50 (Mus musculus [5]): 120 mg/kg |
| 380 | O=C1O[C@@]2(c3ccccc3)CCCCN1C2=O | – | – | – | Active | Rotorod (Mus musculus [18]): Not Active; MES (Mus musculus [19]): inactive |
| > 1000 | CN1C(=O)OC(C)(C)C1=O [TRIMETHADIONE] | 819 | – | – | – | ED50 (Mus musculus [20]): 300 mg/kg; ED50 (Mus musculus [21]): 627 mg/kg |
| > 800 | CN1CCCC(O)(c2ccccc2)C1=O (stereo not given) | ~350 | 128 | Active | Active | Rotorod (Mus musculus [18]): Not Active; ED50 (Mus musculus [5]): 84 mg/kg |
| 640 | CCOC(=O)N1CCCCC(O)(c2ccccc2)C1=O (stereo not given) | 216 | – | Active | – | ED50 (Mus musculus [23]): 84 mg/kg; scMet (Mus musculus [24]): Active; Rotorod (Mus musculus [16]): Active |
| > 800 | O=C1NCCCCCC1(O)c1ccccc1 (stereo not given) | 199 | – | Active | Active | ED50 (Mus musculus [23]): 80 mg/kg; ED50 (Mus musculus [25]): 108 mg/kg; Rotorod (Mus musculus [16]): Active |
| > 800 | CCC1(c2ccccc2)OC(=O)NC1=O (stereo not given) | 164 | 39 | – | – | MES (Mus musculus [1]): Active; scMet (Mus musculus [3]): Active; ED50 (Mus musculus [26]): 86 mg/kg; Rotorod (Mus musculus [6]): Active |
| 590 | CCOC(=O)N1CCCC(OC)(c2ccccc2)C1=O (stereo not given) | > 300 | 124 | – | Active | Rotorod (Mus musculus [18]): Not Active; MES (Mus musculus [1]): Active; ED50 (Mus musculus [5]): 225 mg/kg |
| > 800 | O=C1NCCCCC1(O)c1ccccc1 (stereo not given) | 210 | – | Active | Active | ED50 (Mus musculus [23]): 63 mg/kg; ED50 (Mus musculus [25]): 74 mg/kg; Rotorod (Mus musculus [16]): Active |

| Structure (SMILES) | IC50 [2] [µM] | TD50 [4] [mg/kg] | ED50 (Mus musculus [7]) [mg/kg] | MES (Mus musculus [15]) | scMet (Mus musculus [17]) | further results |
| --- | --- | --- | --- | --- | --- | --- |
| O=C1NC(=O)C(c2ccccc2)(c2ccccc2)N1 [PHENYTOIN] | 40 | – | – | – | – | ED50 (Mus musculus [13]): inactive; ED50 (Mus musculus [14]): 10 mg/kg |
| O=C1NCCCC1(O)c1ccccc1 (stereo not given) | > 800 | – | – | – | – | scMet (Mus musculus [22]): inactive; Rotorod (Mus musculus [18]): Not Active; MES (Mus musculus [19]): inactive |
| NC(=O)N1c2ccccc2C=Cc2ccccc21 [CARBAMAZEPINE] | 131 | – | – | – | – | ED50 (Mus musculus [23]): 9 mg/kg; ED50 (Mus musculus [27]): inactive |
